Results as given in PubChem BioAssay.
Activity calls are given as the source filed them.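 The calls were made as follows: active = duplicate-averaged activation above buffer control mean plus 5 SD of those controls; inactive = the rest.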

Test: thallium flux activation in parental CHO cells, counter-screen for KCNQ1 potentiator project (AID 493006);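 as to activation: fluorescence ratio of max minus min over baseline after K+ and Tl+ depolarization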
Conditions: parental CHO-K1 cells, FluxOR thallium flux, at 10 µM; active compounds read high
In short: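 Material: untransfected host CHO-K1 cells with FluxOR thallium dye. Timing: overnight 37 °C plating, 90 min RT dye, 20 min compound. Detection: kinetic FluxOR fluorescence, 10 s baseline, 110 s after stimulus. Read-out basis: max-minus-min fluorescence over baseline, percent of buffer-to-R-L3 span. Replicates: duplicate wells per compound, percent values averaged.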
For `COc1cccc(OC)c1C(=O)Nc1ccc(C(=O)NCc2ccccc2)cc1`, the outcome was “inactive”.
In the case of `CCC1CCCCN1C(=S)NC(=O)c1cccs1` (stereo not given), the activation is reported as 470% (active).
With `CCOC(=O)C1CCN(C(=O)c2c(C)oc3c2C(=O)c2ccccc2C3=O)CC1` the outcome was “inactive”.
With `CCn1c(SC(C)C(=O)O)nc2sc3c(c2c1=O)CCC3` (stereo not given) the activation was 203% (active).
For `O=C(NC(=S)N1CCCCCC1)c1ccccc1`, the outcome was “inactive”.
For `CCCc1ccc2oc(C(=O)N(C)CCn3ccnc3C)c(C)c2c1`, the outcome was “inactive”.
With `CC(=O)c1c(N2CCCC2)[nH]c(-c2ccccc2)nc1=S` the outcome was “inactive”.
With `COc1cccc(C(=O)Nc2nc(-c3ccccc3)c(-c3ccccc3)o2)c1` the activation was 145% (active).
In the case of `CC(OC(=O)CCCNC(=O)c1ccc(Cl)cc1)C(=O)N(C)Cc1ccccc1` (stereo not given), the outcome is reported as “inactive”.
With `CCC1CCc2c(sc(NC(=O)C3CC=CCC3C(=O)O)c2C#N)C1` (stereo not given) the outcome was “inactive”.
With `O=C(CNCC1CCCCC1)Nc1ccc(OC(F)(F)F)cc1` the outcome was “inactive”.
For `CCOC(=O)Cc1csc(NC(=S)NC(=O)c2ccccc2C)n1`, the activation was 201% (active).
For `Cc1ccc(N=Nc2ccc(O)c3ncccc23)cc1C`, the activation was 154% (active).
In the case of `O=c1[nH]c(=S)[nH]c2sc3c(c12)CCCCCC3`, the activation is reported as 138% (active).
With `CC(C)n1c(=S)[nH]c2scc(-c3cccs3)c2c1=O` the activation was 491% (active).
For `O=C(NC(=S)NCCc1ccccc1)c1cccc(Cl)c1`, the activation was 182% (active).
With `CCOC(=O)c1ccc(N2C(=O)c3n[nH]c(C)c3C2c2ccccn2)cc1` (stereo not given) the outcome was “inactive”.
With `CC(=O)Oc1c(-c2ccco2)oc2ccccc2c1=O` the activation was 216% (active).
With `Cc1ccc(C)c(NC(=S)NC(=O)c2cncc(Br)c2)c1` the outcome was “inactive”.
For `O=C(NC(=S)NCCC1=CCCCC1)c1ccco1`, the activation was 324% (active).
For `COc1cccc(-c2cn(-c3cccc(C(F)(F)F)c3)c(=S)[nH]2)c1`, the outcome was “inactive”.
For `COc1ccc(C(=O)NNC(=O)C(=O)Nc2ccc(C)cc2)cc1`, the activation was 254% (active).
In the case of `O=C(N/N=C/c1ccccn1)c1sc2ccccc2c1Cl`, the activation is reported as 156% (active).
In the case of `O=Cc1ccccc1OCCCOc1cccc2cccnc12`, the outcome is reported as “inactive”.
With `O=c1c(Cl)c(Cl)cnn1Cc1nnc(-c2ccccc2Br)o1` the outcome was “inactive”.
In the case of `Cc1ccc(C(=O)NNC(=O)CCCCC(=O)NNC(=O)c2ccc(C)cc2)cc1`, the outcome is reported as “inactive”.
With `COc1ccc(OC)c(S(=O)(=O)CC(O)CS(=O)(=O)c2ccccc2)c1` (stereo not given) the outcome was “inactive”.
For `CN1C=CC=C/C1=C1\SC(=S)N(Cc2ccccc2)C1=O`, the outcome was “inactive”.
In the case of `CC(=O)NC(NC(C)=O)c1ccc(N(C)C)cc1`, the outcome is reported as “inactive”.
For `COCCCn1c(=S)[nH]c2sc3c(c2c1=O)CCCS3`, the activation was 147% (active).
With `C1=Nc2ccccc2CN1c1ccccc1` the outcome was “inactive”.
For `CCN(c1ccc(NS(=O)(=O)c2cc(Cl)ccc2Cl)cc1)C(C)C`, the outcome was “inactive”.
For `S=c1nc(C2CCCCC2)n(-c2ccccc2)[nH]1`, the activation was 356% (active).
For `O=C(Nc1ccc(Cl)cn1)c1cccc(S(=O)(=O)N2CCOCC2)c1`, the outcome was “inactive”.
In the case of `NC(=O)COC(=O)c1ccccc1Nc1ccc(SC(F)F)cc1`, the outcome is reported as “inactive”.
In the case of `COC(=O)c1c(N2C(=O)CC(Sc3ncccc3C(=O)O)C2=O)sc(C)c1C` (stereo not given), the outcome is reported as “inactive”.
With `CN(C)c1oc(-c2ccc(OCc3ccc(Cl)cc3)cc2)nc1C#N` the outcome was “inactive”.
In the case of `CCN(CC)c1ccc(/C=N/Nc2nc3ccccc3[nH]2)c(O)c1`, the outcome is reported as “inactive”.
In the case of `CCN(C(=O)COC(=O)C(Cc1ccccc1)N1C(=O)c2ccccc2C1=O)C1CCS(=O)(=O)C1` (stereo not given), the outcome is reported as “inactive”.
In the case of `CCOC(=O)c1cccc(NC(=O)CCc2ccccc2)c1`, the outcome is reported as “inactive”.
